Source: ChEMBL document CHEMBL1126069, “Synthesis of high affinity fluorine-substituted ligands for the androgen receptor. Potential agents for imaging prostatic cancer by positron emission tomography” (J Med Chem, 1992)

Key:
[1] = Relative affinity for rat androgen receptor(AR) and human Sex steroid binding protein (SBP)
How it was run: (§1)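 Each ratio is AR relative binding affinity divided by the RBA for PgR, MR or SBP. The AR source was ventral prostate cytosol from mature male Holtzman rats orchidectomized 24 h before. Cytosol was preincubated with triamcinolone acetonide to block PgR and corticosteroid receptors. [3H]R1881 served as tracer, incubated 18 h at 0 °C. Free ligand was removed with dextran-coated charcoal, 15 min at 0 °C. AR RBA is on a percent scale versus R1881.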

Rattus norvegicus [2] = species on record: Rattus norvegicus; test: Relative affinity for rat androgen receptor(AR) and mineralocorticoid receptor(MR); how it was run: as §1
Rattus norvegicus [3] = species on record: Rattus norvegicus; test: Relative affinity for rat androgen receptor(AR) and progesterone receptor(PgR); how it was run: as §1
[4] = biological target: T1, Mineralocorticoid receptor (Rattus norvegicus) (UniProt P22199); test: Displacement of [3H]aldosterone from rat Mineralocorticoid receptor
T1 sequence (whole entry): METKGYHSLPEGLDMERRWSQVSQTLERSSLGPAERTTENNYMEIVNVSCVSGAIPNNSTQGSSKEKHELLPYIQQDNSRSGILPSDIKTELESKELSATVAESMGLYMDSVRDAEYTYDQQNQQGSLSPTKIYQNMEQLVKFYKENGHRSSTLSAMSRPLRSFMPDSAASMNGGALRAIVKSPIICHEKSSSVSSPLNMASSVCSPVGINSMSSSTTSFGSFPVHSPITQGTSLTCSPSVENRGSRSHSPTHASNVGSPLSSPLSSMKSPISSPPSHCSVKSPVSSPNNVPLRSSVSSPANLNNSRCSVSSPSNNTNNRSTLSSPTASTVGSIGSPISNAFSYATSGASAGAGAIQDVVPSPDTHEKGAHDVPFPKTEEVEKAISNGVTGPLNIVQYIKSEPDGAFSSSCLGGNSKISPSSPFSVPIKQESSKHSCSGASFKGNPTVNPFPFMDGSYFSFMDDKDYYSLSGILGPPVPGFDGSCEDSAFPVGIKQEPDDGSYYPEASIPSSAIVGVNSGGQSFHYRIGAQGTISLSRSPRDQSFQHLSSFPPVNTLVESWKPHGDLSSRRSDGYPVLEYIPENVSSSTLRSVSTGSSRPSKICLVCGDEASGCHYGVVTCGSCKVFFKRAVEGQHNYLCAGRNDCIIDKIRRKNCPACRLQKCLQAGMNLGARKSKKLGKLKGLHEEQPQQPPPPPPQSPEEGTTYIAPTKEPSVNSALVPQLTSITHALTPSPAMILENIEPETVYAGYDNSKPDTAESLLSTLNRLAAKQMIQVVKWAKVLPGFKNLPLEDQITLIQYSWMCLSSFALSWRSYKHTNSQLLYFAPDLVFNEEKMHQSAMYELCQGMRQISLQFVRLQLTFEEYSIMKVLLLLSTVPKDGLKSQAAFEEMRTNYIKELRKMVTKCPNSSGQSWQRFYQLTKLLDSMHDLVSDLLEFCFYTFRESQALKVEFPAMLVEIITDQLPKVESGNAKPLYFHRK
How it was run: (§2)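 Competitive radiometric binding assay giving relative binding affinities. The reference standards were R5020 for rat PgR, aldosterone for rat MR and estradiol for human SBP.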

[5] = biological target: T2, Progesterone receptor (Rattus norvegicus) (UniProt Q63449); test: Displacement of [3H]R5020 from rat progesterone receptor(PgR); how it was run: as §2
T2 sequence (whole entry): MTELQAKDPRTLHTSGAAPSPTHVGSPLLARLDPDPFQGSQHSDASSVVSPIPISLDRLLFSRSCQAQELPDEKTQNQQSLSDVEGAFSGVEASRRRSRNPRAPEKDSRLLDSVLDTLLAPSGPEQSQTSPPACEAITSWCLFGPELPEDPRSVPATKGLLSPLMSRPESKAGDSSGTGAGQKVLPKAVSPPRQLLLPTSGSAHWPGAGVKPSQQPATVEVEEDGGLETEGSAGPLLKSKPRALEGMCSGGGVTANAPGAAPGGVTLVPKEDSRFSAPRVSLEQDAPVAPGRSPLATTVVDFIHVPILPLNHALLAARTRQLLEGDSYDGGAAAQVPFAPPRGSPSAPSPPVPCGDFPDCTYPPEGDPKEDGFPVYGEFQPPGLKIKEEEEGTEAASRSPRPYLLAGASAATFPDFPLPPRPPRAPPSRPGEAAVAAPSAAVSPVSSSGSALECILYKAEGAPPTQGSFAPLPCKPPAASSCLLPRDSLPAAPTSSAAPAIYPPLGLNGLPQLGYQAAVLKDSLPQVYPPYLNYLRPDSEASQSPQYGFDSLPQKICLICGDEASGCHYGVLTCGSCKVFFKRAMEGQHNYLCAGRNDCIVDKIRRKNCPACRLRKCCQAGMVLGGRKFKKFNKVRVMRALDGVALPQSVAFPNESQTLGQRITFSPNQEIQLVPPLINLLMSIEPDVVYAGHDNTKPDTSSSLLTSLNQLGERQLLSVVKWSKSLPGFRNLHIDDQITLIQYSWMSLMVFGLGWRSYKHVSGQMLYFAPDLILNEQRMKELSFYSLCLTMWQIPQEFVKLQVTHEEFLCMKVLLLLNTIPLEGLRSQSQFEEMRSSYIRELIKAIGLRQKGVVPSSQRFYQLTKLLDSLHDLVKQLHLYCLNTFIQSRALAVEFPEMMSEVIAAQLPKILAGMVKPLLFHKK

[6] = biological target: T3, Sex hormone-binding globulin (Homo sapiens) (UniProt P04278); test: Displacement of [3H]estradiol from human Sex steroid binding protein (SBP); how it was run: as §2
T3 sequence (whole entry): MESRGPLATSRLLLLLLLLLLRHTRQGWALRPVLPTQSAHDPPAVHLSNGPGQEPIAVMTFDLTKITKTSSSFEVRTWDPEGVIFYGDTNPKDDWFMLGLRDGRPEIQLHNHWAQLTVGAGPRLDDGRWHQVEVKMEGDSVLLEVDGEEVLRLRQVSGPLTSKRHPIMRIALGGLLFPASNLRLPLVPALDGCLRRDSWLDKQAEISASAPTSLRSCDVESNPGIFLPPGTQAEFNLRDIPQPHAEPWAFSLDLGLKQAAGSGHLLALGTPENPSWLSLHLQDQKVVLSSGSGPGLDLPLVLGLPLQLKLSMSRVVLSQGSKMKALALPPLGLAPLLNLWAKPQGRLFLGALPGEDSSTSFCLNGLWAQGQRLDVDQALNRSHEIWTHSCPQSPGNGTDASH

SMILES	RBA ratio [1]	RBA ratio (Rattus norvegicus [2])	RBA ratio (Rattus norvegicus [3])	relative binding affinity (RBA) [4]	relative binding affinity (RBA) [5]	relative binding affinity (RBA) [6]
C[C@@H]1CC2=CC(=O)CC[C@@H]2C2CC[C@@]3(C)C(CC[C@]3(C)O)C21 (some centres not stated)	6.2	20.7	5.8	5.7	20.4	19
C[C@@H]1CC2=CC(=O)CC[C@@H]2C2CC[C@@]3(C)C(C[C@H](F)[C@@H]3O)C21 (some centres not stated)	9.7	730	23.4	0.05	1.6	3.75
C[C@]12C=CC3=C4CCC(=O)C=C4CCC3C1CC[C@@]2(O)CF (some centres not stated)	8.5	4.2	1.8	4.5	10.5	2.2
C[C@]1(O)CC[C@H]2[C@@H]3CCC4=CC(=O)CCC4=C3C=C[C@@]21C	25	3.9	2.3	25.4	43.7	4
C[C@@H]1CC2=CC(=O)CC[C@@H]2C2CC[C@@]3(C)C(CC[C@@H]3O)C21 (some centres not stated)	5.4	210	42.1	0.74	3.7	28.7
C[C@@H]1CC2=CC(=O)CC[C@@H]2C2CC[C@@]3(C)C(C[C@@H](F)[C@@H]3O)C21 (some centres not stated)	5.5	104	3.8	0.21	5.7	4.01
C[C@@H]1CC2=CC(=O)CC[C@@H]2C2CC[C@@]3(C)C(CC[C@@]3(O)CF)C21 (some centres not stated)	17.7	61.9	5.2	0.86	10.3	3
C[C@]12CC[C@H]3[C@@H](CCC4CC(=O)CC[C@@]43C)[C@@H]1C[C@@H](F)[C@@H]2O (some centres not stated)	0.02	75.5	56.1	0.05	0.07	228
C[C@]12CC[C@H]3[C@@H](CCC4=CC(=O)CC[C@@]43C)[C@@H]1CC[C@@H]2O	–	–	–	4.19	0.09	417
C[C@@H]1CC2=CC(=O)CC[C@@H]2C2CC[C@@]3(C)C(C[C@H](F)[C@]3(C)O)C21 (some centres not stated)	23.7	385	10.3	0.08	3	1.3
C[C@@H]1CC2=CC(=O)CC[C@@H]2C2CC[C@@]3(C)C(C[C@@H](F)[C@]3(C)O)C21 (some centres not stated)	12	101	2.6	0.37	14.4	3.1
C[C@]12CC[C@H]3[C@@H](CCC4=CC(=O)CC[C@@H]43)[C@@H]1CC[C@@H]2O	–	–	–	2	3.1	29.9
C[C@]12CC[C@H]3[C@@H](CCC4CC(=O)CC[C@@]43C)[C@@H]1C[C@H](F)[C@@H]2O (some centres not stated)	0.16	689	356	0.06	0.12	385
